Measurements of several laboratories.
In brackets after ≈: the same amount, converted by molar mass.
Effect on: microbial growth

| Compound | organism | technique | strain | time | MIC [µg/mL] |
| --- | --- | --- | --- | --- | --- |
| CC(=O)Oc1cccc(-n2c(/C=C/c3ccc([N+](=O)[O-])cc3)nc3ccccc3c2=O)c1 | Enterococcus faecium | broth dilution | NCTC7171 |  | 64 (≈ 150 µM) |
| CC(C)Oc1c(-n2cc(-c3ccc(NC(=O)C(CC(N)=O)NC(=O)c4ccc(NC(=O)c5ccc(C#N)cc5)cc4)cc3)nn2)ccc(C(=O)Nc2ccc(C(=O)O)cc2)c1O (stereo not drawn) | Citrobacter freundii |  | DSM30039 |  | 0.5 (≈ 0.598 µM) |
| O=C(O)c1cccc(-n2c(/C=C/c3ccc(F)c(F)c3)nc3ccccc3c2=O)c1 | Enterococcus faecium | broth dilution | NCTC7171 |  | > 128 |
| O=C(O)COc1cccc(Oc2ccc(-c3noc(-c4ccc(O)cc4)n3)cc2)c1 | Enterococcus faecium | broth dilution |  | 24 h | > 32 |
| CC(C)Oc1c(NC(=O)c2ccc(NC(=O)[C@H](CC(N)=O)NC(=O)c3ccc(NC(=O)c4ccc(C#N)cc4)cc3)cc2)ccc(C(=O)Nc2ccc(C(=O)O)cc2)c1O | Citrobacter freundii |  | DSM30039 |  | ≤ 0.03 |
| C[N+](C)(C)CCCc1ccc(Oc2ccc(-c3noc(-c4ccc(O)cc4)n3)cc2)cc1.[I-] | Enterococcus faecium | broth dilution |  | 24 h | 16 |
| O=C(O)c1cccc(-n2c(/C=C/c3ccc(C#CCO)cc3)nc3ccccc3c2=O)c1 | Enterococcus faecium | broth dilution | NCTC7171 |  | > 128 |
| COCCNc1ccc(-c2nc(-c3ccc(Oc4ccccc4)cc3)no2)cc1 | Enterococcus faecium | broth dilution |  | 24 h | > 32 |
| O=C(O)c1cccc(-n2c(/C=C/c3ccc(Cl)cc3)nc3ccncc3c2=O)c1 | Enterococcus faecium | broth dilution | NCTC7171 |  | > 128 |
| O=[N+]([O-])c1ccc(-c2nc(-c3ccc(Oc4ccccc4)cc3)no2)cc1 | Enterococcus faecium | broth dilution |  | 24 h | > 32 |
| NC(=O)c1cccc(-n2c(/C=C/c3ccc(F)cc3)nc3ccccc3c2=O)c1 | Enterococcus faecium | broth dilution | NCTC7171 |  | > 128 |
| CC(C)Oc1c(NC(=O)c2ccc(NC(=O)[C@H](CC(N)=O)NC(=O)c3ccc(NC(=O)c4ccc(C#N)cn4)cc3)cc2)ccc(C(=O)Nc2ccc(C(=O)O)cc2)c1O | Citrobacter freundii |  | DSM30039 |  | ≤ 0.03 |
| O=C(O)c1cn(C2CC2)c2cc(N3CCNCC3)c(F)cc2c1=O | Mycobacterium intracellulare | resazurin | ATCC23068 |  | 1 (≈ 3.02 µM) |
| C/C(=C\c1ccc(O)cc1)C(=O)Nc1ccc(C(=O)N[C@@H](CC(N)=O)C(=O)Nc2ccc(C(=O)Nc3ccc(C(=O)Nc4ccc(C(=O)O)cc4)c(O)c3OC(C)C)cc2)cc1 | Citrobacter freundii |  | DSM30039 |  | 0.125 (≈ 0.148 µM) |
| O=C(O)c1cn(C2CC2)c2cc(N3CCNCC3)c(F)cc2c1=O | Mycobacterium intracellulare | broth dilution | ATCC23068 |  | 0.63 (≈ 1.9 µM) |
